Active and inactive are the calls of the source.

The results in this text go back to ChEMBL document CHEMBL3244046, “Cardenolide analogues. 7. Synthesis and biological activity of some new steroidal guanylhydrazones” (J Med Chem, 1978).

The test system of data set [1] is Left cardiac atrium. The data set can be described thus: Inotropic activity in guinea pig left atrium assessed as change in isometric force of contraction at 5 X 10^-5 M relative to control. It counts as functional, Cavia porcellus. The gist of the method: (§1)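 Guinea pig left auricle in Krebs-Henseleit, 32 °C, gassed O2/5% CO2, resting tension about 1 g. Paced with 10-ms rectangular pulses at 100/min, voltage 20% above threshold. Cumulative dose-response curves up to 10⁻⁴ M. Isometric contraction changes computed against control atria.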

Data set [2] is filed under the species Cavia porcellus. In words: Inhibition of Na(+)/K(+) ATPase-mediated phosphohydrolase activity in guinea pig myocardium at 5 X 10^-5 M after 30 mins relative to control. It counts as tissue-based. The gist of the method:
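Crude membranes from guinea pig myocardium (5-10 units activity; unit = µmol Pi liberated/mg protein/h) incubated 37 °C, 30 min. Substrate consumption under 15% without drug. Dose-response curves over 10⁻⁸–10⁻⁴ M, duplicate determinations; values read from curves.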

The species named for data set [3] is Cavia porcellus. In words: Inhibition of ouabain-insensitive Mg(2+)-ATPase-mediated phosphohydrolase activity in guinea pig myocardium at 5 X 10^-5 M after 30 mins relative to control. It counts as tissue-based. The essentials:
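Guinea pig myocardial crude membranes (5-10 units; µmol Pi/mg protein/h), assayed without Na+ and K+ (ouabain-insensitive activity), with and without drug, 37 °C for 30 min. Substrate use under 15% in drug-free controls. Drug tested 10⁻⁸–10⁻⁴ M in duplicate; values taken from dose-response curves.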

The subject of data set [4] is Left cardiac atrium. The data set can be described thus: Negative inotropic activity in guinea pig left atrium assessed as isometric force of contraction at 10^-8 to 10^-4 M relative to control. Format: functional, tissue-based. The note with it: Cavia porcellus. The gist of the method: as §1
For data set [5], the system named is Left cardiac atrium. The data set can be described thus: Toxicity in guinea pig left atrium assessed as tissue arrest at 5 X 10^-5 M relative to control. Format: tissue-based, Cavia porcellus. To be noted: 50 µM. The gist of the method: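 Electrically paced guinea pig left auricle (Krebs-Henseleit, 32 °C, O₂/5% CO₂, about 1 g resting tension, 10-ms pulses at 100/min, 20% above threshold) given cumulative drug doses up to 10⁻⁴ M. Toxicity was scored as tissue arrest, which follows the inflection of the dose-response curve.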

The subject of data set [6] is Left cardiac atrium. In words: Inotropic activity in guinea pig left atrium assessed as change in isometric force of contraction at 1 X 10^-5 M relative to control. It counts as functional, Cavia porcellus. The gist of the method:
(§2)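 Guinea pig left auricle in Krebs-Henseleit at 32 °C, gassed with O₂/5% CO₂ under about 1 g resting tension. Pacing used 10-ms rectangular pulses at 100/min and 20% above threshold voltage. Change in isometric contraction was referenced to control atria. Cumulative dose-response curves ran up to 10⁻⁴ M.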

The species named for data set [7] is Cavia porcellus. In words: Inhibition of Na(+)/K(+) ATPase-mediated phosphohydrolase activity in guinea pig myocardium at 1 X 10^-5 M after 30 mins relative to control. Format: tissue-based. The essentials: (§3)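 Crude guinea pig myocardial membrane preparation (5-10 units each enzyme; µmol Pi/mg protein/h), incubated 37 °C for 30 min. Substrate consumption stayed below 15%. Dose-response curves spanned 10⁻⁸–10⁻⁴ M in duplicate, and values were read from the curves.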

The species named for data set [8] is Cavia porcellus. The data set can be described thus: Inhibition of ouabain-insensitive Mg(2+)-ATPase-mediated phosphohydrolase activity in guinea pig myocardium at 1 X 10^-5 M after 30 mins relative to control. Format: tissue-based. The essentials: (§4)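 Guinea pig myocardial crude membranes were incubated 30 min at 37 °C without Na⁺ and K⁺. Ouabain-insensitive Mg²⁺-ATPase activity was measured as inorganic phosphate released (µmol/mg protein/h), with and without drug. Substrate use stayed under 15%. Dose-response curves covered 10⁻⁸–10⁻⁴ M, run in duplicate, and values were taken from the curves.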

Data set [9] deals with Left cardiac atrium. The data set can be described thus: Inotropic activity in guinea pig left atrium assessed as change in isometric force of contraction at 2 X 10^-6 M relative to control. Format: functional, Cavia porcellus. The essentials:
as §2

The species entered for data set [10] is Cavia porcellus. The data set can be described thus: Inhibition of Na(+)/K(+) ATPase-mediated phosphohydrolase activity in guinea pig myocardium at 2 X 10^-6 M after 30 mins relative to control. Format: tissue-based. The essentials: as §3
Data set [11] is filed under the species Cavia porcellus. In words: Inhibition of ouabain-insensitive Mg(2+)-ATPase-mediated phosphohydrolase activity in guinea pig myocardium at 2 X 10^-6 M after 30 mins relative to control. It counts as tissue-based. The essentials:
as §4

As a reminder, the inhibition is the share of the control response that was lost under treatment. The low end stands for little suppression, the high end for strong suppression. As to `C[C@]12CC[C@H](O)C[C@H]1CC[C@@H]1[C@@H]2CC[C@]2(C)[C@@H](/C=N\NC(=N)N)CC[C@@H]12`, the Activity with Left cardiac atrium [1] is reported as -45%. For the same compound, the inhibition in the data set listed under Cavia porcellus [2] and in the data set listed under Cavia porcellus [3] was 55% throughout. In addition, the outcome in the data set on Left cardiac atrium [4] was Active.
With `C[C@]12CC[C@H]3[C@@H](CCC4=C[C@@H](O)CC[C@@]43C)[C@@H]1CC[C@@H]2/C=N\NC(=N)N`, the Activity in the data set with Left cardiac atrium [1] is listed as -18%. Besides, the inhibition in the data set listed under Cavia porcellus [2] was determined as 54%. The compound also displayed an Imax in the data set listed under Cavia porcellus [3] of 30%. In the data set on Left cardiac atrium [4], the outcome was Active.
In the case of `C[C@]12CC[C@@H](O)C[C@H]1CC[C@@H]1[C@@H]2CC[C@]2(C)[C@@H](/C=N\NC(=N)N)CC[C@@H]12`, the Activity in the data set on Left cardiac atrium [1] is reported as -10%. For the same compound, the inhibition in the data set filed under Cavia porcellus [2] was determined as 37%; in the data set listed under Cavia porcellus [3], 45%. Further, the outcome in the data set with Left cardiac atrium [4] was Active.
With `C[C@]12CC[C@H](O)C[C@H]1CC[C@@H]1[C@@H]2CC[C@]2(C)[C@@H](/C=N\NC(=N)N)CC[C@]12O`, the inhibition was 53% in the data set filed under Cavia porcellus [2], 0% in the data set listed under Cavia porcellus [3], 20% in the data set listed under Cavia porcellus [7] and 0% in the data set filed under Cavia porcellus [8]. The Activity result in the data set with Left cardiac atrium [5] is on record as “Toxic”; in the data set on Left cardiac atrium [6], 120%.
In the case of `C[C@]12CC[C@H](O)C[C@H]1CC[C@@H]1[C@@H]2CC[C@]2(C)[C@@H](C3=CC(=O)OC3)CC[C@]12O` [DIGITOXIGENIN], the Activity with Left cardiac atrium [9] was 130%. Besides, the inhibition was determined as 60% in the data set listed under Cavia porcellus [10] and 0% in the data set listed under Cavia porcellus [11].
Regarding `C[C@]12CC[C@H](O)C[C@@H]1CC[C@@H]1[C@@H]2CC[C@]2(C)[C@@H](/C=N\NC(=N)N)CC[C@@H]12`, the Activity in the data set on Left cardiac atrium [1] is listed as -50%. For the same compound, in the data set filed under Cavia porcellus [2], the inhibition turned out to be 40%. The Imax in the data set listed under Cavia porcellus [3] was 43%. The outcome in the data set with Left cardiac atrium [4] was Active.
